How the values were obtained:
HeLa cells [1] = assay: Mitochondrial membrane potential with JC-1 probe, live-cell confocal microscopy; assay type: cell-based, human; details: 2 μM JC-1 probe, excitation 488 nm, NP5 after 30 min incubation
How it was run: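 Live HeLa cells were exposed to the test peptide materials for set times, then stained with 2 μM JC-1 followed by Hoechst 33342 before imaging. Confocal microscopy, both channels excited at 488 nm: monomer green at 510–550 nm, J-aggregate red at 585–649 nm; nuclei at ex 405/em 420–480 nm. Green and red fluorescence were compared. CCCP was run alongside.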

HeLa cells [2] = assay type: cell-based, human
[3] = Hydrodynamic diameter by dynamic light scattering; assay type: physicochemical; details: DLS; nanoparticles via photo-PISA at solids content of 15 wt.%

Row | Substance | red fluorescence of JC-1 J-aggregates (mitochondrial membrane potential) (HeLa cells [1]) | cytotoxicity in HeLa cells (HeLa cells [2]) | Dh (hydrodynamic diameter) [3] [nm]
1 | poly[(KLAAm10-co-DMA10)-b-(DAAm280-co-DMA120)] [NP5] | almost no red emission | – | –
2 | poly[(KLAAm10-co-DMA30)-b-(DAAm280-co-DMA120)] [NP3] | – | dose-dependent cytotoxicity | 105

Reference: publication PMC7722202 (Angewandte Chemie (International ed. in English), 2020)
